In test [1] the test system is MIA PaCa2. Nature of the test: Cell viability assay. The test is classed as cell-based, human. The settings on record: read-out: IC50 (μM) MIA PaCa2. The method in brief: (§1)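 Cells were grown in RPMI-1640 with 10% FBS, pyruvate, HEPES, glutamine and antibiotics at 37°C, 5% CO2, and seeded at 6000 cells/well. After 24 h adherence, half the medium was replaced with serially diluted test compound, 5-fluorouracil, or methanol-containing medium. Exposure lasted 72 h. MTT (5 mg/ml solution) was then added for 3 h at 37°C, formazan dissolved in HCl-acidified isopropanol, and absorbance read at 570 nm.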

For test [2], the system named is Panc-1. The test can be described thus: Cell viability assay. The test is classed as cell-based, human. Conditions: read-out: IC50 (μM) Panc-1. The method in brief: as §1
Test [3] relates to BxPC-3. The test can be described thus: Cell viability assay. The test is classed as cell-based, human. Conditions: read-out: IC50 (μM) BxPC-3. The method in brief:
as §1

Test [4] concerns AsPC-1. Nature of the test: Cell viability assay. The test is classed as cell-based, human. Conditions: read-out: IC50 (μM) AsPC-1. The method in brief:
as §1

The subject of test [5] is AsPC-1 cells. Nature of the test: Cell cycle analysis by flow cytometry. The test is classed as cell-based, human. Conditions: 48 hours. The gist of the method:
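AsPC-1 cells were trypsinized into 6-well plates and allowed to adhere for 24 h. They were then exposed for 48 h to test compound at 5 or 25 μg/ml, methanol vehicle, medium alone, or 100 nM paclitaxel as positive control. Cells were fixed in ice-cold ethanol (−20°C, 1 h) and stained with propidium iodide plus RNase A (30 min, 37°C) for flow cytometry. Run 3 times.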

Test [6] addresses topoisomerase II (Homo sapiens, UniProt P11388). The test can be described thus: Decatenation reaction of kinetoplast DNA. The test is classed as biochemical. Conditions: for inhibition at 25 µg/mL: read-out: % Inhibition topoisomeraseII; for topoisomerase II inhibition (in words) / % Inhibition topoisomeraseII: 25 μg/ml; for % Inhibition topoisomeraseII: decatenation of kinetoplast DNA, 30 minutes. The method in brief:
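A commercial kit assay was used: 0.2 μg kinetoplast DNA plus 1 U topoisomerase II in ATP/MgCl2/DTT buffer, 20 μl reactions. Test compound was added at 5 or 25 μg/ml (methanol vehicle); 100 μM etoposide in DMSO served as positive control. Reactions ran 30 min at 37°C, were stopped with Sarkosyl loading dye, and resolved on 1% agarose with ethidium bromide. Gel densitometry was used; seven experiments, SEM, Student's t test.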

Test [7] has as its system genomic salmon testes DNA. The test can be described thus: DNA intercalation assay. The test is classed as binding. Conditions: for % DNA intercalation: 25 μg/ml, ethidium bromide displacement; for DNA intercalation (in words): 5 and 25 μg/ml. The gist of the method: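 Genomic salmon testes DNA (0.5 μg) was equilibrated with 1.27 μM ethidium bromide for 30 min at room temperature. Test compound (5 or 25 μg/ml), methanol vehicle, 1 μM doxorubicin (positive control) or 100 μM etoposide (negative control) was added for a further 30 min. Ethidium displacement was read as a fluorescence decrease (ex 340, em 590 nm). Mean of 3 experiments ± standard deviation.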

Test [8] concerns Vero. The test can be described thus: Cell viability assay. The test is classed as cell-based, African green monkey. Conditions: read-out: IC50 (μM) Vero; MTT, 72 hours, n=4 ± SE; normal cell line. The gist of the method: as §1
Test [9] concerns BxPC-3. Conditions: read-out: IC50 (μM) BxPC-3; ref Li et al ([14]); cited from earlier work.
In test [10] the test system is Panc-1. The settings on record: read-out: IC50 (μM) Panc-1; ref Li et al ([14]); cited from earlier work.
Test [11] relates to AsPC-1. Conditions: read-out: IC50 (μM) AsPC-1; ref Li et al ([14]); cited from earlier work.
Test [12] has as its system MIA PaCa2. Conditions: read-out: IC50 (μM) MIA PaCa2; ref Li et al ([14]); cited from earlier work.
Test [13] deals with Panc-1, AsPC-1, BxPC-3, and MIA-PaCa2. The test can be described thus: Cell viability assay. The test is classed as cell-based, human. The settings on record: read-out: IC50 in all pancreatic cell lines. The method in brief: as §1

Read-outs that look alike come from different tables or passages of the source. Marks after values point to notes of the source that are not given here. Some results are limits rather than exact numbers.

Chain of topoisomerase II (P11388 whole entry): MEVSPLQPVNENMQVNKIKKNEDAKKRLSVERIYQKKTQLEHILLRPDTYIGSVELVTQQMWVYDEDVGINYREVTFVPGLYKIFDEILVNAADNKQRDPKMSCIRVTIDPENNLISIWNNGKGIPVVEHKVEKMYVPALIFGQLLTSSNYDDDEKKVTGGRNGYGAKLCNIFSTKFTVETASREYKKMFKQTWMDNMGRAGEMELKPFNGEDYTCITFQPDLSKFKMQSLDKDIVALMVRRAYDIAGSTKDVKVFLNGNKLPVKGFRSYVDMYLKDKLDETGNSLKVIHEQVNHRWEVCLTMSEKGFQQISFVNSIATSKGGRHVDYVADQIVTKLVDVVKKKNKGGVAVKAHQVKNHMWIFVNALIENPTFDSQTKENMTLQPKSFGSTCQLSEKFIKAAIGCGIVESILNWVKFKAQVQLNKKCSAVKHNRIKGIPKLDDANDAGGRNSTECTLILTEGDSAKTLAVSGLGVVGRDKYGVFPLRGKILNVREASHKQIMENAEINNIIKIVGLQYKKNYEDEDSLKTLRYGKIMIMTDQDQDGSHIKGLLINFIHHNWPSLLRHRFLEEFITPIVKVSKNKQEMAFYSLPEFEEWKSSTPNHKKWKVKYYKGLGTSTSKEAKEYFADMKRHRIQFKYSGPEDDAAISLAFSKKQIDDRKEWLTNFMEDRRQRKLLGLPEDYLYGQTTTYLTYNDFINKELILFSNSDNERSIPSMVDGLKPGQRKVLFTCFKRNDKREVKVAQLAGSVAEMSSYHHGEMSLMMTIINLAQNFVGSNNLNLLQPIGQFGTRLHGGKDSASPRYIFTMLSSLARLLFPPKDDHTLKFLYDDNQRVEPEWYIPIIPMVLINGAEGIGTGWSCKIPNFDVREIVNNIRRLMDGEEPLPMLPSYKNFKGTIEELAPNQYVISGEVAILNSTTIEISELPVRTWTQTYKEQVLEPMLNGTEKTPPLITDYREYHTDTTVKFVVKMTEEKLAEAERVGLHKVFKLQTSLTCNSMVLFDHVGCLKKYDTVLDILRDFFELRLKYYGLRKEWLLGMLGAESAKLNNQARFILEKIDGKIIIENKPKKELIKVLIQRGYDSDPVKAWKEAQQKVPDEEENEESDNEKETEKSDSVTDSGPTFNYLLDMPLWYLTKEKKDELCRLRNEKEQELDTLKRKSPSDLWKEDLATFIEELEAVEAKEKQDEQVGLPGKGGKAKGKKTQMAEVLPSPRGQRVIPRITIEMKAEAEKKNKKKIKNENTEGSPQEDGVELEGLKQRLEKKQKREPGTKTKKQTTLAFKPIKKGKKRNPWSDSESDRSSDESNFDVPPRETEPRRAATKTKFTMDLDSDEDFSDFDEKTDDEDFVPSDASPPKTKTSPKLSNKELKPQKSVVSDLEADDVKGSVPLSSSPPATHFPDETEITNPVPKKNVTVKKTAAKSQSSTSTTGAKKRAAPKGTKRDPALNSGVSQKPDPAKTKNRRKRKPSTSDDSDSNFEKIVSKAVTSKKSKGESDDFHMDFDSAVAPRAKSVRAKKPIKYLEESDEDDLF

For `O=c1[nH]cc(F)c(=O)[nH]1` [5-Fluorouracil, 5-fluorouracil, reference compound], the IC50 in [1] (Homo sapiens, MIA PaCa-2, 72 h) is 8.31 ± 0.357 µM; in test [2] (Homo sapiens, PANC-1, 72 h), 5.73 ± 0.682 µM; in test [3] (Homo sapiens, BXPC-3, 72 h), 5.56 ± 1.64 µM; in test [4] (Homo sapiens, ASPC1, 72 h), greater than 38.4 µM.
With `CSc1c2c3c(n1C)C(=O)C(=O)C(Cl)=C3NCC2` [Batzelline A], the Cell cycle arrest entry is “S-phase cell cycle arrest” in test [5] (5 μg/ml, data not shown) and “S phase” in [5] (25 μg/ml). For the same compound, the 50% inhibitory concentration (IC50) was greater than 17.7 µM in [1] (Homo sapiens, MIA PaCa-2, 72 h); greater than 17.7 µM in [2] (Homo sapiens, PANC-1, 72 h); greater than 17.7 µM in test [3] (Homo sapiens, BXPC-3, 72 h); greater than 17.7 µM in [4] (Homo sapiens, ASPC1, 72 h). Also, the inhibition at 25 µg/mL in test [6] stood at 58%. The “% DNA intercalation” value in test [7] came to 18%. Further, in test [7], the “DNA intercalation (in words)” value is “no DNA intercalation”.
`CSC1=Nc2c(O)c(O)c(Cl)c3c2=C1CCN=3` [Batzelline B]: the Cell cycle arrest result in test [5] (5 μg/ml, data not shown) is given as “did not have an effect”; in test [5] (25 μg/ml) it was “S phase”. For the same compound, the IC50 in test [1] (MTT, 72 hours, n=4 ± SE) is greater than 18.6 µM; in test [2] (MTT, 72 hours, n=4 ± SE) it was greater than 18.6 µM; in test [3] (MTT, 72 hours, n=4 ± SE) it was greater than 18.6 µM; in [4] (MTT, 72 hours, n=4 ± SE), greater than 18.6 µM; in test [8], greater than 18.6 µM. The “topoisomerase II inhibition (in words)” value in [6] is given as “significantly inhibited topoisomerase II activity”. In addition, the “% Inhibition topoisomeraseII” value in test [6] is 63 ^* %. For the same compound, the “% DNA intercalation” value in [7] worked out at 21%.
For the compound `Nc1ccn([C@@H]2O[C@H](CO)[C@@H](O)C2(F)F)c(=O)n1` [Gemcitabine, gemcitabine], the concentration for half-maximal inhibition (IC50) in test [9] is greater than 250 µM; in test [10] it was 7.2 µM; in test [11] it was greater than 250 µM; in test [12], 14.5 µM.
As to `CSc1c2c3c(n1C)C(=O)C(N)=C(Cl)C3=NCC2` [Isobatzelline A], the Cell cycle arrest entry in test [5] (5 μg/ml, data not shown) is recorded as “S-phase cell cycle arrest”; in [5] (25 μg/ml) it was “S phase”. Also, the IC50 is 4.34 ± 0.22 µM in test [1] (MTT, 72 hours, n=4 ± SE); 9.37 ± 0.536 µM in test [2] (MTT, 72 hours, n=4 ± SE); 2.39 ± 0.218 µM in test [3] (MTT, 72 hours, n=4 ± SE); 1.74 ± 0.415 µM in test [4] (MTT, 72 hours, n=4 ± SE); greater than 17.7 µM in test [8]; less than 10 µM in [13] (MTT, 72 hours). Moreover, in test [6], the “topoisomerase II inhibition (in words)” value is on record as “significantly inhibited topoisomerase II activity”. For the same compound, the “% Inhibition topoisomeraseII” value in test [6] is 36 ^* %. Besides, in [7], the “% DNA intercalation” value is 54 ^** %. The “DNA intercalation (in words)” value in [7] is “significant intercalation into DNA”.
As for `Cn1cc2c3c1C(=O)C(N)=C(Cl)C3=NCC2` [Isobatzelline C], the Cell cycle arrest entry is recorded as “S-phase cell cycle arrest” in test [5] (5 μg/ml, data not shown) and “S phase” in [5] (25 μg/ml). Further, the IC50 is 2.34 ± 0.0977 µM in test [1] (Homo sapiens, MIA PaCa-2, 72 h); 9.98 ± 0.384 µM in test [2] (Homo sapiens, PANC-1, 72 h); 1.31 ± 0.185 µM in [3] (Homo sapiens, BXPC-3, 72 h); 1.72 ± 0.168 µM in test [4] (Homo sapiens, ASPC1, 72 h); less than 10 µM in test [13] (Homo sapiens, 72 h). Besides, in test [6], the inhibition at 25 µg/mL is 27%. In addition, the “% DNA intercalation” value in [7] is 56 ^** %.
With `CSc1c2ccnc3c2c(n1C)C(=O)C(N)=C3Cl` [Isobatzelline D], the Cell cycle arrest result in [5] (5 μg/ml, data not shown) is recorded as “S-phase cell cycle arrest”; in test [5] (25 μg/ml), “S phase”. Besides, the IC50 in [1] (MTT, 72 hours, n=4 ± SE) was 2.67 ± 0.295 µM; in test [2] (MTT, 72 hours, n=4 ± SE), 5.72 ± 0.253 µM; in test [3] (MTT, 72 hours, n=4 ± SE) it was 1.48 ± 0.18 µM; in [4] (MTT, 72 hours, n=4 ± SE), 1.48 ± 0.187 µM; in [8] it was 15.7 ± 1.17 µM; in [13] (MTT, 72 hours), less than 10 µM. Also, in [6], the “% Inhibition topoisomeraseII” value was 26%. The “% DNA intercalation” value in [7] is listed as 47 ^** %.
Turning to `Cn1cc2ccnc3c2c1C(=O)C(N)=C3Cl` [Isobatzelline E], the Cell cycle arrest result in test [5] (5 μg/ml, data not shown) is “did not have an effect”. Moreover, the concentration for half-maximal inhibition (IC50) in test [1] (MTT, 72 hours, n=4 ± SE) is greater than 21.5 µM; in [2] (MTT, 72 hours, n=4 ± SE), greater than 21.5 µM; in [3] (MTT, 72 hours, n=4 ± SE), greater than 21.5 µM; in test [4] (MTT, 72 hours, n=4 ± SE) it was greater than 21.5 µM; in test [8], greater than 21.5 µM. The “topoisomerase II inhibition (in words)” value in test [6] is on record as “significantly inhibited topoisomerase II activity”. In addition, in [6], the “% Inhibition topoisomeraseII” value is reported as 95 ^* %. For the same compound, the “DNA intercalation (in words)” value in test [7] is recorded as “significant intercalation into DNA”.
`N=C1C(Cl)=C(N)C(=O)c2[nH]cc(C(O)CO)c21` (centres unmarked) [Secobatzelline A]: the Cell cycle arrest entry is listed as “S-phase cell cycle arrest” in test [5] (5 μg/ml, data not shown) and “S phase” in [5] (25 μg/ml). Further, the half-inhibitory concentration (IC50) in [1] (Homo sapiens, MIA PaCa-2, 72 h) was 5.63 ± 0.739 µM; in test [2] (Homo sapiens, PANC-1, 72 h) it was 10.4 ± 1.16 µM; in test [3] (Homo sapiens, BXPC-3, 72 h), 4.09 ± 0.146 µM; in test [4] (Homo sapiens, ASPC1, 72 h), 3.62 ± 0.801 µM; in test [13] (Homo sapiens, 72 h) it was less than 10 µM. The “topoisomerase II inhibition (in words)” value in test [6] is “significantly inhibited topoisomerase II activity”. For the same compound, the inhibition at 25 µg/mL in test [6] came out at 61%. For the same compound, in test [7], the “DNA intercalation (in words)” value is “significant intercalation into DNA”.
In the case of `NC1=C(Cl)C(=O)c2c(C(O)CO)c[nH]c2C1=O` (centres unmarked) [Secobatzelline B], the Cell cycle arrest entry in [5] (5 μg/ml, data not shown) is “did not have an effect”; in test [5] (25 μg/ml) it was “S phase”. Further, the IC50 was greater than 19.5 µM in test [1] (Homo sapiens, MIA PaCa-2, 72 h); 17.4 ± 0.281 µM in [2] (Homo sapiens, PANC-1, 72 h); greater than 19.5 µM in test [3] (Homo sapiens, BXPC-3, 72 h); greater than 19.5 µM in test [4] (Homo sapiens, ASPC1, 72 h). Also, the “topoisomerase II inhibition (in words)” value in [6] is on record as “no DNA intercalation or topoisomerase II inhibition”. The inhibition at 25 µg/mL in [6] turned out to be 13%. For the same compound, the “DNA intercalation (in words)” value in test [7] is listed as “no DNA intercalation”.

The values above are taken from PMC3031457 (Anti-cancer drugs, 2009).
